Test results as given in ChEMBL document CHEMBL3856229, “Hybrid Antibiotic Overcomes Resistance in P. aeruginosa by Enhancing Outer Membrane Penetration and Reducing Efflux” (J Med Chem, 2016).
Activity calls are given as the source filed them. The rule behind the calls is not given here.

What was measured:
Pseudomonas aeruginosa [1] = experiment: Antibacterial activity against multidrug-resistant/tobramycin-susceptible Pseudomonas aeruginosa isolate 86052; assay type: functional
Enterococcus faecalis = experiment: Antibacterial activity against Enterococcus faecalis ATCC 29212 after 24 hrs by microtitre broth dilution method; assay type: functional; conditions: ATCC 29212, 24 h
Streptococcus pneumoniae = experiment: Antibacterial activity against Streptococcus pneumoniae ATCC 49619 after 24 hrs by microtitre broth dilution method; assay type: functional; conditions: ATCC 49619, 24 h
Pseudomonas aeruginosa [2] = experiment: Antibacterial activity against gentamicin-resistant Pseudomonas aeruginosa isolate CAN-ICU 62308 after 24 hrs by microtitre broth dilution method; assay type: functional; conditions: isolate CAN-ICU 62308, 24 h
Pseudomonas aeruginosa [3] = experiment: Antibacterial activity against gentamicin/tobramycin-resistant Pseudomonas aeruginosa isolate CANWARD-2011 96846 after 24 hrs by microtitre broth dilution method; assay type: functional; conditions: isolate CANWARD-2011 96846, 24 h
Acinetobacter baumannii [4] = experiment: Antibacterial activity against Acinetobacter baumannii isolate CAN-ICU 63169 after 24 hrs by microtitre broth dilution method; assay type: functional; conditions: isolate CAN-ICU 63169, 24 h
Pseudomonas aeruginosa [5] = experiment: Antibacterial activity against multidrug/extremely drug-resistant/colistin-susceptible Pseudomonas aeruginosa isolate 259-96918; assay type: functional
Pseudomonas aeruginosa [6] = experiment: Antibacterial activity against multidrug/extremely drug-resistant/colistin-susceptible Pseudomonas aeruginosa isolate 260-97103; assay type: functional
Pseudomonas aeruginosa [7] = experiment: Antibacterial activity against multidrug/extremely drug-resistant/colistin-susceptible Pseudomonas aeruginosa isolate 262-101856; assay type: functional
Pseudomonas aeruginosa [8] = experiment: Antibacterial activity against multidrug/extremely drug-resistant/colistin-susceptible Pseudomonas aeruginosa isolate 264-104354; assay type: functional
Pseudomonas aeruginosa [9] = experiment: Antibacterial activity against pandrug-resistant Pseudomonas aeruginosa isolate 101243; assay type: functional
Pseudomonas aeruginosa [10] = experiment: Antibacterial activity against multidrug-resistant/tobramycin-susceptible Pseudomonas aeruginosa isolate 86067; assay type: functional
Pseudomonas aeruginosa [11] = experiment: Antibacterial activity against multidrug-resistant/tobramycin-susceptible Pseudomonas aeruginosa isolate 92014; assay type: functional
Pseudomonas aeruginosa [12] = experiment: Antibacterial activity against multidrug-resistant/tobramycin-susceptible Pseudomonas aeruginosa isolate 80621; assay type: functional
Escherichia coli [13] = experiment: Antibacterial activity against fluoroquinolone resistant Escherichia coli isolate 80960 harboring beta-lactamase CTX-M-15/TEM-1; assay type: functional
Escherichia coli [14] = experiment: Antibacterial activity against fluoroquinolone resistant Escherichia coli isolate 85332 harboring beta-lactamase CTX-M-14/TEM-1; assay type: functional
Escherichia coli [15] = experiment: Antibacterial activity against fluoroquinolone resistant Escherichia coli isolate 87164 harboring beta-lactamase CTX-M-15/TEM-1; assay type: functional
Escherichia coli [16] = experiment: Antibacterial activity against fluoroquinolone resistant Escherichia coli isolate 88273 harboring beta-lactamase CTX-M-15/TEM-1/OXA-1; assay type: functional
Escherichia coli [17] = experiment: Antibacterial activity against fluoroquinolone resistant Escherichia coli isolate 89439 harboring beta-lactamase CTX-M-15/OXA-1; assay type: functional
Escherichia coli [18] = experiment: Antibacterial activity against fluoroquinolone resistant Escherichia coli isolate 90087 harboring beta-lactamase CTX-M-15/OXA-1; assay type: functional
Escherichia coli [19] = experiment: Antibacterial activity against fluoroquinolone resistant Escherichia coli isolate 92756 harboring beta-lactamase CTX-M-14/TEM-1; assay type: functional
Acinetobacter baumannii [20] = experiment: Antibacterial activity against fluoroquinolone resistant Acinetobacter baumannii isolate ABO27; assay type: functional
Pseudomonas aeruginosa [21] = experiment: Bactericidal activity against Pseudomonas aeruginosa PAO1 at 2 times MIC up to 24 hrs by time-kill kinetic study; assay type: functional
Method in brief: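 PAO1 was grown in MH broth with varying concentrations of the test agent; colistin at its MIC served as comparator. Viable counts (CFU) were followed up to 24 h. There were three independent experiments, and each point is the mean of three determinations ± SEM.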

[22] = Hemolytic activity in human erythrocytes at 1000 microg/ml after 30 mins by spectrometry; assay type: ADME, cell-based, Erythrocyte; conditions: read-out: Activity
Pseudomonas aeruginosa [23] = experiment: Antibacterial activity against Pseudomonas aeruginosa PAO1 assessed as fractional inhibitory concentration index after 18 hrs in presence of chloramphenicol by checkerboard method; assay type: functional
Method in brief: (§1)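 Checkerboard combinations of the hybrid with each partner antibiotic were tested against P. aeruginosa PAO1. Interaction is expressed as the fractional inhibitory concentration (FIC) index: ≤0.5 means synergy, 1–2 no interaction, ≥4 antagonism.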

Pseudomonas aeruginosa [24] = experiment: Antibacterial activity against Pseudomonas aeruginosa PAO1 assessed as fractional inhibitory concentration index after 18 hrs in presence of minocycline by checkerboard method; assay type: functional; method in brief: as §1
Pseudomonas aeruginosa [25] = experiment: Antibacterial activity against Pseudomonas aeruginosa PAO1 assessed as fractional inhibitory concentration index after 18 hrs in presence of trimethoprim by checkerboard method; assay type: functional; method in brief: as §1
Pseudomonas aeruginosa [26] = experiment: Antibacterial activity against Pseudomonas aeruginosa PAO1 assessed as fractional inhibitory concentration index after 18 hrs in presence of meropenem by checkerboard method; assay type: functional; method in brief: as §1
Pseudomonas aeruginosa [27] = experiment: Potentiation of ciprofloxacin induced antibacterial activity against multidrug/extremely drug-resistant Pseudomonas aeruginosa isolate PA259-96918 assessed as ciprofloxacin MIC at <= […] ug/ml (reference value: […] ug/ml); assay type: functional
Pseudomonas aeruginosa [28] = experiment: Potentiation of ciprofloxacin induced antibacterial activity against multidrug/extremely drug-resistant Pseudomonas aeruginosa isolate PA262-101856 assessed as ciprofloxacin MIC at <= […] ug/ml (reference value: […] to […] ug/ml); assay type: functional
Pseudomonas aeruginosa [29] = experiment: Potentiation of ciprofloxacin induced antibacterial activity against multidrug/extremely drug-resistant Pseudomonas aeruginosa isolate PA264-104354 assessed as ciprofloxacin MIC at <= […] ug/ml (reference value: […] to […] ug/ml); assay type: functional
Pseudomonas aeruginosa [30] = experiment: Potentiation of moxifloxacin induced antibacterial activity against multidrug/extremely drug-resistant Pseudomonas aeruginosa isolate PA264-104354 assessed as moxifloxacin MIC at <= […] ug/ml (reference value: […] to […] ug/ml); assay type: functional
Pseudomonas aeruginosa [31] = experiment: Potentiation of moxifloxacin induced antibacterial activity against pandrug-resistant Pseudomonas aeruginosa isolate 101243 assessed as moxifloxacin MIC at <= […] ug/ml (reference value: 8 ug/ml); assay type: functional
Pseudomonas aeruginosa [32] = experiment: Antibacterial activity against multidrug/extremely drug-resistant Pseudomonas aeruginosa isolate PA262-101856 in presence of <= 4 ug/ml of ciprofloxacin (reference value: 4 ug/ml); assay type: functional
Pseudomonas aeruginosa [33] = experiment: Antibacterial activity against multidrug/extremely drug-resistant Pseudomonas aeruginosa isolate PA264-104354 in presence of <= 4 ug/ml of moxifloxacin (reference value: 4 ug/ml); assay type: functional
Pseudomonas aeruginosa [34] = experiment: Antibacterial activity against pandrug-resistant Pseudomonas aeruginosa isolate 91433 in presence of <= 4 ug/ml of moxifloxacin (reference value: 8 ug/ml); assay type: functional
Pseudomonas aeruginosa [35] = experiment: Induction of cytoplasmic membrane depolarization in Pseudomonas aeruginosa PAO1 by DiSC3(5) dye based fluorescence assay; assay type: functional
Pseudomonas aeruginosa [36] = experiment: Antimotility activity against Pseudomonas aeruginosa PAO1 assessed as reduction in flagellum-dependent swimming motility after 20 hrs; assay type: functional
Method in brief: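 Swim plates (0.3% agar, dried and set for 60 min) were inoculated with PAO1 at OD600 1.0, with or without 0.25 µg/mL test agent. Plates were imaged after 20 h at 37 °C.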

Pseudomonas aeruginosa [37] = experiment: Induction of inner membrane permeabilization in Pseudomonas aeruginosa PAO1 assessed as accumulation of propidium iodide at 8 ug/ml after 3 to 4 hrs by fluorescence microscopy; assay type: functional
Method in brief: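 PAO1 cells were treated with 8 µg/mL for 3 h at 37 °C, then stained with the membrane-impermeable nucleic-acid dye propidium iodide. Fluorescence microscopy and DIC imaging were compared against untreated cells.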

## COc1c(N2C[C@@H]3CCCN(CCCCCCCCCCCCO[C@@H]4[C@@H](O[C@H]5O[C@H](CO)[C@@H](O)[C@H](N)[C@H]5O)[C@H](N)C[C@H](N)[C@H]4O[C@H]4O[C@H](CN)[C@@H](O)C[C@H]4N)[C@@H]3C2)c(F)cc2c(=O)c(C(=O)O)cn(C3CC3)c12.Cl.Cl.Cl.Cl.Cl
Pseudomonas aeruginosa [1]
  MIC: 2 µg/mL
Enterococcus faecalis
  MIC: 4 µg/mL
Streptococcus pneumoniae
  MIC: 1 µg/mL
Pseudomonas aeruginosa [2]
  MIC: 8 µg/mL
Pseudomonas aeruginosa [3]
  MIC: 4 µg/mL
Acinetobacter baumannii [4]
  MIC: 16 µg/mL
Pseudomonas aeruginosa [5]
  MIC: 2 µg/mL
Pseudomonas aeruginosa [6]
  MIC: 1 µg/mL
Pseudomonas aeruginosa [7]
  MIC: 4 µg/mL
Pseudomonas aeruginosa [8]
  MIC: 4 µg/mL
Pseudomonas aeruginosa [9]
  MIC: 8 µg/mL
Pseudomonas aeruginosa [10]
  MIC: 4 µg/mL
Pseudomonas aeruginosa [11]
  MIC: 4 µg/mL
Pseudomonas aeruginosa [12]
  MIC: 8 µg/mL
Escherichia coli [13]
  MIC: ≥ 64 µg/mL
Escherichia coli [14]
  MIC: ≥ 64 µg/mL
Escherichia coli [15]
  MIC: ≥ 64 µg/mL
Escherichia coli [16]
  MIC: ≥ 64 µg/mL
Escherichia coli [17]
  MIC: ≥ 64 µg/mL
Escherichia coli [18]
  MIC: ≥ 64 µg/mL
Escherichia coli [19]
  MIC: ≥ 64 µg/mL
Acinetobacter baumannii [20]
  MIC: 8 to 64 µg/mL
Pseudomonas aeruginosa [21]
  Activity: Active
[22]
  hemolysis at 0.5 h, 1000 microg/ml: < 2.5%
Pseudomonas aeruginosa [23]
  fractional inhibitory concentration index (FICI): 0.15
Pseudomonas aeruginosa [24]
  fractional inhibitory concentration index (FICI): 0.15
Pseudomonas aeruginosa [25]
  fractional inhibitory concentration index (FICI): 0.25
Pseudomonas aeruginosa [26]
  fractional inhibitory concentration index (FICI): 2
Pseudomonas aeruginosa [27]
  MIC: < 1 µg/mL
Pseudomonas aeruginosa [28]
  MIC: 1 µg/mL
Pseudomonas aeruginosa [29]
  MIC: 1 µg/mL
Pseudomonas aeruginosa [30]
  MIC: 1 µg/mL
Pseudomonas aeruginosa [31]
  MIC: 0.06 µg/mL
Pseudomonas aeruginosa [32]
  MIC: < 0.5 µg/mL
Pseudomonas aeruginosa [33]
  MIC: < 1 µg/mL
Pseudomonas aeruginosa [34]
  MIC: < 1 µg/mL
Pseudomonas aeruginosa [35]
  Activity: Dose-dependent effect
Pseudomonas aeruginosa [36]
  Activity: Dose-dependent effect
Pseudomonas aeruginosa [37]
  Activity: Active
